Compound activity from PubChem.
KDM4C inh = inhibitors of GASC-1 (KDM4C) histone demethylase, primary screen, biochemical, single concentration HTS; GST-KDM4C 2-372, H3K9me3 peptide, LANCE TR-FRET; inhibition, % at 12.5 µM; 0.15% of 96,000 active; AID 720574, 2013;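 active = mean replicate inhibition above about 25%, with at least 55% of replicates also reaching it, limit read from the data, passing the limit was not always enough; inconclusive = only one of those two conditions met; inactive = neither condition met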
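System – N-terminal GST-fused human GASC-1 (KDM4C) fragment, residues 2-372 · Input – enzyme final amount 10 nM · Technique – LANCE TR-FRET, Eu antibody, ULight-streptavidin, EDTA, ex 340 nm, em 618/671 nm · Medium – HEPES buffer, pH 7.5, plus ascorbate · Incubation – enzyme reaction 30 min, then detection 60 min, both room temperature · Reagent – H3K9me3 peptide with Fe(II)/2OG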
T cruzi growth-1 = T. cruzi intracellular proliferation inhibitors, primary screen, cell-based, beta-gal Tulahuen parasites, NIH3T3 host, luminescence. T. cruzi beta-gal in NIH3T3, GalScreen luminescence, 90 h. inhibition, % at 8.34 µM. 5.9% of 77,000 active. AID 624255, 2012;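 active = mean inhibition above about 93%, with at least 55% of replicates each passing it, limit read from the data, passing the limit was not always enough; inconclusive = only one of those two conditions holds; inactive = neither condition holds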
IDH1 mut inh = inhibitors of IDH1 R132H reductase, primary screen, biochemical, plate reader, single point. Isocitrate dehydrogenase [NADP] cytoplasmic (Homo sapiens), O75874. diaphorase/resazurin fluorescence, 60 min. inhibition, % at 10 µM. 0.18% of 70,000 active. AID 624101, 2012; in the data active = inhibition above about 34%; inconclusive = no clear call, values can overlap the other calls; inactive = below about 11%;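 also: 0% = DMSO and 100% = no enzyme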
Target sequence (O75874 whole entry R132H): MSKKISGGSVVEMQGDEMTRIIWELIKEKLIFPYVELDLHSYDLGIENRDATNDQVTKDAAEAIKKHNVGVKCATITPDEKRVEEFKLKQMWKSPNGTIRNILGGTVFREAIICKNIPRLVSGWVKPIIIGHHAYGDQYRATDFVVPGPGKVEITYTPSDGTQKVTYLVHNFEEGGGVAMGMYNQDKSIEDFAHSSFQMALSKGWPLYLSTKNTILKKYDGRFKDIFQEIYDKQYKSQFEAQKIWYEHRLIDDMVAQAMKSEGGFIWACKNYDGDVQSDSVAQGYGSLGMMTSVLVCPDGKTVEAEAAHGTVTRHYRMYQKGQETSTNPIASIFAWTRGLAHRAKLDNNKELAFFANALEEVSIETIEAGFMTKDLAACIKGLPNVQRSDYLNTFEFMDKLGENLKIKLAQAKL
T cruzi growth-2 = T. cruzi intracellular proliferation inhibitors, confirmation, cell-based, NIH3T3 host, beta-gal parasite, luminescence, cherry-pick; shares compounds with T cruzi growth-1; T. cruzi beta-gal in NIH3T3, GalScreen luminescence, 90 h; inhibition, % at 8.35 µM; 72% of 5,600 active;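 active = mean replicate inhibition above about 95% and at least 55% of replicates individually reaching it, limit read from the data; inconclusive = only one of the two criteria is met; inactive = neither criterion is met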
T cruzi growth-3 = inhibitors of intracellular T. cruzi replication, confirmation, NIH3T3 host cells, beta-gal parasites, cherry-pick, set 2; shares compounds with T cruzi growth-1; T. cruzi beta-gal in NIH3T3, GalScreen luminescence, 90 h; inhibition, % at 2.09 µM; 21% of 5,600 active; AID 651740, 2012;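 active = mean inhibition above about 95%, with at least 55% of replicates also reaching it, limit read from the data; inconclusive = meets just one of the two conditions; inactive = meets neither condition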;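 also: plate controls were neutral control median for no effect and positive control median for full effect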
3T3 cytotox = cytotoxicity in mouse NIH/3T3 fibroblasts, confirmation, cytotoxicity control for T. cruzi proliferation inhibitor project, cell-based, cherry-pick, single point | NIH/3T3 viability, CellTiter-Glo ATP luminescence, 90 h | cytotoxicity (signal decrease), % at 8.35 µM | shares compounds with T cruzi growth-1 | 14% of 5,600 active;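 active = mean signal decrease across replicates above about 35% based on untreated-well scatter, with enough replicates individually passing, limit read from the data; inconclusive = no rule stated though some were filed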;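 also: 0% = median of neutral control wells and 100% = median of positive control wells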
3T3 cytotox 2 = NIH/3T3 fibroblast cytotoxicity, confirmation, cytotoxicity control, cell-based, cherry-pick, single point, set 2. shares compounds with T cruzi growth-1. NIH/3T3 viability, CellTiter-Glo ATP luminescence, 90 h. inhibition, % at 24.9 µM. 56% of 5,600 active;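 active = mean loss of cell viability signal at or above a set limit, and enough replicates individually reaching it; inconclusive = meets only the mean limit or only the replicate share; inactive = meets neither condition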;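 also: 0% = median of neutral control wells and 100% = median of positive control wells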
* hit, by the source's call; ? = inconclusive; nt = not tested or not shown. This is one part of a sample in which hits are shown more often than they occur.

SMILES	KDM4C inh	T cruzi growth-1	IDH1 mut inh	T cruzi growth-2	T cruzi growth-3	3T3 cytotox	3T3 cytotox 2
C/C=C/c1ccc([C@H]2[C@H](CO)N(C(C)=O)[C@H]2CNC(=O)CC2CC2)cc1	-4	66	nt	nt	nt	nt	nt
C[C@@H]1CN([C@@H](C)CO)S(=O)(=O)c2ccc(C#Cc3ccccc3)cc2O[C@@H]1CN(C)C(=O)Cc1ccccn1	-1	67	0	nt	nt	nt	nt
Cc1ccc(S(=O)(=O)Nc2ccc3c(c2)C(=O)N([C@@H](C)CO)C[C@@H](C)[C@@H](CN(C)Cc2ccc(Cl)c(Cl)c2)O3)cc1	-2	119*	nt	107*	107*	18	103*
COc1ccc(S(=O)(=O)N(C)C[C@H]2OCCCC[C@H](C)Oc3ccc(NC(=O)Nc4ccccc4)cc3C(=O)N([C@H](C)CO)C[C@@H]2C)cc1	-1	53	0	nt	nt	nt	nt
COc1ccc(C#Cc2ccc3c(c2)O[C@@H](CN(C)C(=O)Nc2cccc(OC)c2)[C@@H](C)CN([C@@H](C)CO)S3(=O)=O)cc1	-7	?	nt	105*	108*	37*	34*
CCS(=O)(=O)N1CCCCN2[C@H](CO)[C@H](c3ccc(-c4ccc(C#N)cc4)cc3)[C@H]2C1	-3	114*	nt	96*	53	5	52*
O=C(C1CCCC1)N1CCCCN2[C@H](CO)[C@@H](c3ccc(C#CC4CC4)cc3)[C@@H]2C1	nt	113*	nt	99*	74	19	17
C[C@@H]1CCCCO[C@@H](CN(C)S(=O)(=O)c2ccccc2)[C@H](C)CN([C@H](C)CO)C(=O)c2cc(NS(=O)(=O)c3ccc(Cl)cc3)ccc2O1	-4	110*	nt	101*	?	-9	11
O=C(Nc1ccccc1[N+](=O)[O-])c1cccc(S(=O)(=O)Nc2ccc(F)cc2)c1	nt	nt	0	nt	nt	nt	nt
C[C@H](CO)N1C[C@H](C)[C@@H](CN(C)S(=O)(=O)c2cn(C)cn2)Oc2ncc(C#CCN(C)C)cc2C1=O	4	-29	0	nt	nt	nt	nt
N#C[C@@H]1[C@H](c2ccccc2)[C@H](CO)N1S(=O)(=O)c1ccc(F)cc1	-3	33	nt	nt	nt	nt	nt
O=C(NC=Nc1cccnc1)c1cccc(COCC(F)(F)F)c1	nt	nt	-1	nt	nt	nt	nt
CC(=O)N(C)C[C@H]1Oc2ncc(C#Cc3ccccc3F)cc2C(=O)N([C@H](C)CO)C[C@H]1C	0	13	0	nt	nt	nt	nt
C[C@H](CO)N1C[C@H](C)[C@H](CN(C)S(=O)(=O)c2ccccc2F)OCc2ccccc2-c2c(n(C)c3ccccc23)C1=O	-1	99*	3	104*	83	44*	97*
CCN1CCN(C(=S)c2cc(I)c(OCC(=O)Nc3cccc(C)c3)c(OC)c2)CC1	nt	nt	-1	nt	nt	nt	nt
CCCNC(=O)C[C@@H]1CC[C@@H]2[C@@H](COc3ccc(NC(=O)c4ccc(OC)cc4)cc3C(=O)N2C)O1	0	10	nt	nt	nt	nt	nt
Cc1cccc(OCC(=O)Nc2ccc(Cl)c(-c3nc4ccccc4o3)c2)c1	nt	nt	0	nt	nt	nt	nt
CCOc1ccc2ccccc2c1C(=O)NCc1cccnc1	nt	nt	1	nt	nt	nt	nt
COc1ccc(S(=O)(=O)N(C)C[C@H]2OCc3cnnn3CCCC(=O)N([C@@H](C)CO)C[C@H]2C)cc1	0	?	nt	7	24	2	4
CN(CC(=O)Nc1ccc(F)c(Cl)c1)S(=O)(=O)c1ccc(F)cc1	nt	nt	-1	nt	nt	nt	nt
COc1ccc(NC(=O)Nc2ccc3c(c2)CC(=O)N([C@@H](C)CO)C[C@@H](C)[C@@H](CN(C)CC2CCCCC2)O3)cc1	-1	50	-1	nt	nt	nt	nt
O=C(C[C@H]1CC[C@@H]2[C@H](COC[C@@H](O)CN2Cc2cc(F)ccc2F)O1)NCc1ccc(Cl)cc1	-1	40	nt	nt	nt	nt	nt
CC(C)CC#Cc1ccc2c(c1)O[C@@H](CN(C)C(=O)C1CC1)[C@H](C)CN([C@@H](C)CO)S2(=O)=O	-2	104*	nt	104*	59	28	55*
CCOc1cccc(NC(=O)C2CC(=O)N(/N=C(\C)c3ccc(Br)s3)C(=N)S2)c1 (stereo unspecified)	nt	nt	-1	nt	nt	nt	nt
C[C@H]1CN([C@@H](C)CO)S(=O)(=O)c2ccc(-c3ccncc3)cc2O[C@@H]1CN(C)Cc1ccccc1	-2	90	28	nt	nt	nt	nt
SMILES	KDM4C inh	T cruzi growth-1	IDH1 mut inh	T cruzi growth-2	T cruzi growth-3	3T3 cytotox	3T3 cytotox 2
C[C@@H]1CN([C@H](C)CO)C(=O)Cc2cc(NC(=O)Cc3cn(C)c4ccccc34)ccc2O[C@H]1CN(C)Cc1ccc(C(F)(F)F)cc1	-3	100*	-2	105*	63	?	71*
C[C@@H](O)C#Cc1ccc([C@@H]2[C@@H](CO)N3CCCCN(C(=O)c4cccc(F)c4)C[C@@H]23)cc1	1	73	nt	nt	nt	nt	nt
C[C@@H]1CCCCO[C@@H](CN(C)Cc2ccncc2)[C@H](C)CN([C@H](C)CO)C(=O)c2cc(NC(=O)Nc3cccc4ccccc34)ccc2O1	0	98*	-3	108*	83	-14	22
C[C@H](CO)N1C[C@H](C)[C@@H](CN(C)Cc2ccccc2)Oc2cc(C#CCN(C)C)ccc2S1(=O)=O	2	94	-1	nt	nt	nt	nt
C[C@@H]1CN([C@@H](C)CO)S(=O)(=O)c2ccc(C#Cc3ccccc3)cc2O[C@H]1CN(C)C(=O)Nc1ccc2c(c1)OCO2	-2	132*	nt	98*	85	?	45*
CN(C)C(=O)c1ccc(-c2ccc3c(c2)[C@@H]2[C@@H](CCN2C(=O)c2ccccn2)[C@@H](CO)N3)cc1	2	76	nt	nt	nt	nt	nt
CC(C)(O)C#Cc1ccc([C@H]2[C@H]3CN(C(=O)c4cccc(F)c4)CCCCN3[C@H]2CO)cc1	0	79	nt	nt	nt	nt	nt
COc1ccc(S(=O)(=O)Nc2ccc3c(c2)C(=O)N(C)C[C@@H](OC)[C@H](C)CN(Cc2cc(F)ccc2F)[C@H](C)CO3)cc1	2	75	0	nt	nt	nt	nt
C[C@H]1CN([C@@H](C)CO)C(=O)Cc2cc(NC(=O)Cc3cn(C)c4ccccc34)ccc2O[C@@H]1CN(C)Cc1ccc(-c2ccccc2)cc1	-5	98*	1	103*	82	20	20
C[C@H]1CN([C@@H](C)CO)S(=O)(=O)c2ccc(C#CCN(C)C)cc2O[C@@H]1CN(C)C(=O)C1CCCCC1	3	nt	nt	nt	nt	nt	nt
C[C@@H]1CCCCO[C@H](CN(C)C(=O)C2CCCCC2)[C@@H](C)CN([C@@H](C)CO)C(=O)c2cc(N(C)C)ccc2O1	6	36	-1	nt	nt	nt	nt
